SIRT5 block: SIRT5 desuccinylase inhibitors, primary screen, biochemical, fluorescence imaging, single point, set 5; NAD-dependent protein deacylase sirtuin-5, mitochondrial (Homo sapiens), Q9NXA8; Purified SirT5, succinyl-peptide AMC, trypsin-coupled fluorescence; inhibition, % at 15 µM; hit rate 1.1% among 330,000; AID 652115, 2013; in the data active = inhibition above about 15%; inconclusive = no clear call, values can overlap the other calls
Target sequence (Q9NXA8 whole entry, looked up): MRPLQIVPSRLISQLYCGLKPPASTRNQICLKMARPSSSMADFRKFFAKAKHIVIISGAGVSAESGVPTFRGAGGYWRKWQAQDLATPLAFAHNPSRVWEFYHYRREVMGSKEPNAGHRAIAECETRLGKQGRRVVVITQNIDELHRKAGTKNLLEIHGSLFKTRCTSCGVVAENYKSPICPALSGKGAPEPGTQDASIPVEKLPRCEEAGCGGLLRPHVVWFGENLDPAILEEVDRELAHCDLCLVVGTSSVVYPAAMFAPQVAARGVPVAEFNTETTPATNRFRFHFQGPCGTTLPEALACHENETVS
FGF22 binding: binders of human FGF22 protein, primary screen, FGF22 synaptogenesis inhibitor project, biophysical, thermal shift, single point | Fibroblast growth factor 22 (Homo sapiens), Q9HCT0 | recombinant FGF22 thermal shift, SYPRO orange fluorescence; percent of sucrose octasulfate shift, DMSO zero | activity (Tm shift, normalised), % at 9.99 µM | hit rate 1.5% among 340,000;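 active = mean Tm shift, scaled 0 neutral to 100 positive control, at about 1.3% or above, every replicate too, limit read from the data; inconclusive = no clear call, values can overlap the other calls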
Target sequence (Q9HCT0 whole entry, looked up): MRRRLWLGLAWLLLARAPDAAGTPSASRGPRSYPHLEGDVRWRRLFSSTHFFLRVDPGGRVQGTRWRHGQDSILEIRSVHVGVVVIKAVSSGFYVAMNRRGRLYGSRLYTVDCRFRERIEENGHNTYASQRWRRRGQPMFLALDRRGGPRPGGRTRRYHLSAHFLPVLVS
ARNT-TACC3 inh: disruptors of ARNT/TACC3 protein interaction, primary screen, biochemical, AlphaScreen, single concentration; Transforming acidic coiled-coil-containing protein 3 (Homo sapiens), Q9Y6A5; AlphaScreen His-ARNT PAS-B/GST-TACC3 binding, luminescence; TACC3 fragment carries E629A point mutation; inhibition, % at 9.99 µM; hit rate 0.66% among 390,000;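 active = mean inhibition of replicates at least 50% and at least half of replicates each reaching 50%; inconclusive = half or more replicates reach 50% but mean below 50%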;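 note: 0% = complete ARNT plus TACC3 wells and 100% = ARNT alone without TACC3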
XiGFP reactiv: activators of inactive X chromosome reactivation, primary screen, imaging, XiGFP fibroblasts, GFP high-content imaging, set 2. hit rate 0.055% among 360,000. AID 743238, 2013. XiGFP mouse fibroblasts, % GFP-positive cells imaging, 3 d; cells co-treated with 5-aza-dC sensitizer; scaled so ellipticine positive control = 100%. activation, % at 7.58 µM;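 active = mean normalized replicate activation at least 10% and every replicate at or above 10%; inconclusive = only one of the two criteria met; inactive = mean below 10% and not all replicates reach 10%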;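 note: 0% = median of on-plate neutral control wells and 100% = ellipticine 6 µM median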
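System: 68-5-11 XiGFP fibroblast line | Buffer or medium: DMEM containing 5-aza-dC | Compound: Single point | Times: Compounds 3 days, fix/stain 15 min at room temperature | Benchmarks: Positive control ellipticine, 6 µM final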
DENV2 CPE: inhibitors of DENV2 cytopathic effect, primary screen, cell-based, plate reader, single concentration | DENV2-infected cells, cytopathic effect rescue | CPE inhibition, % at 9.99 µM | hit rate 1.7% among 350,000; in the data active = CPE inhibition above about 20%, passing the limit was not always enough; inconclusive = no clear call, values can overlap the other calls; tested in BHK-21 cells;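 note: 0% = median of neutral control wells and 100% = median of positive control wells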
FN deposit inh: inhibitors of fibronectin matrix deposition, primary screen, AH1F cells, Alexa488-fibronectin fluorescence, plate reader; AH1F fibroblasts, overnight; hit rate 0.086% among 350,000; inhibition, % at 12.6 µM;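 active = mean inhibition across replicates of 30% or more, regardless of how many single replicates reach that level; inconclusive = mean under 30% yet at least half of replicates reach 30%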;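 note: positive control wells lacked labelled fibronectin entirely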
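Measured by – fluorescence 485/525 nm · System – AH1F fibroblast monolayer, labelled fibronectin deposition · Amount – 10000 cells per well · Buffer or medium – serum-reduced DMEM (2% serum) · Doses – single dose, pinned · Also added – fluorescent fibronectin at 24 nM final · Schedule – 1 h cell attachment, overnight exposure to compound and label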
* marks the source's active call; other numbers are inactive results; ? = inconclusive; . = not tested or not shown. Only some compounds are listed: those with a hit (about 3.8% of all), similar ones and a draw of the others.

SMILES	SIRT5 block	FGF22 binding	ARNT-TACC3 inh	XiGFP reactiv	DENV2 CPE	FN deposit inh
C[C@@H]1CN([C@H](C)CO)C(=O)Cc2cc(NC(=O)Nc3cccc4ccccc34)ccc2O[C@H]1CN(C)S(=O)(=O)c1ccccc1	3	0	.	0	2	.
Cc1cc(C)c(S(C)(=O)=O)c(NN)n1	-6	44*	-11	0	-1	0
O=C(/C=C/[C@H]1O[C@@H](n2ccc(=O)[nH]c2=O)[C@H](O)[C@@H]1O)NCCc1cccs1	-2	0	.	0	7	9
CCOc1ccc(C(C)C)cc1S(=O)(=O)N1CCOCC1	0	43*	.	0	16	8
CC(OC(=O)c1cccnc1Cl)C(=O)Nc1ccc2c(c1)OCCO2 (stereo not given)	-4	43*	.	0	-6	2
O=C(NC1CCC1)[C@H]1[C@H](CO)[C@H]2Cn3c(cccc3=O)[C@@H]1N2CC1CCCC1	-1	.	.	0	36*	.
O=C(O)[C@H]1[C@H](CO)[C@H]2Cn3c(ccc(C4=CCCCC4)c3=O)[C@H]2N1C(=O)c1ccccc1F	.	0	.	0	.	.
Cc1ccc(S(=O)(=O)N(C)C[C@@H]2OCCCC[C@H](C)Oc3ccc(NS(=O)(=O)c4ccc(F)cc4)cc3C(=O)N([C@H](C)CO)C[C@H]2C)cc1	22*	0	9	0	8	-5
COC(=O)C1=CO[C@@H](O[C@@H]2O[C@H](CO)[C@@H](O)[C@H](O)[C@H]2O)C2C1CC(O)O[C@H]2C (stereo not given in full)	.	0	-4	0	23*	7
CC(C)=NNc1nc2c(c(=O)[nH]c(=O)n2C)n1CCCc1ccccc1	0	0	1	0	-4	-1
C[C@@H]1CN([C@@H](C)CO)C(=O)c2cccc(NS(=O)(=O)c3ccccc3)c2O[C@@H]1CN(C)C(=O)Nc1ccc(F)cc1	0	-1	3	0	-3	.
C[C@H](O)C#Cc1ccc2c(c1)O[C@H](CN(C)C(=O)C1CCC1)[C@H](C)CN([C@H](C)CO)S2(=O)=O	-2	-1	-8	-1	12	.
CN(C(=O)c1ccc(Br)o1)C1CCCCC1	1	0	1	0	61*	9
C[C@@H]1CN([C@@H](C)CO)C(=O)c2cc(-c3ccccc3)cnc2O[C@@H]1CN(C)C	-1	0	-5	-1	-7	6
C[C@H](O)C#Cc1ccc2c(c1)O[C@H](CN(C)Cc1ccc(-c3ccccc3)cc1)[C@@H](C)CN([C@H](C)CO)S2(=O)=O	28*	0	-3	-1	-1	.
CC=Cc1ccc2n(c1=O)C[C@@H]1[C@@H](CO)[C@H](C(=O)NCC(F)(F)F)[C@H]2N1C(=O)C1CC1 (mixture of isomers)	-13	0	13	0	?	.
CN(C)C(=O)c1ccc(-c2ccc3c(c2)[C@@H]2[C@@H](CCN2C(=O)c2cnccn2)[C@@H](CO)N3)cc1	-4	0	12	0	?	3
O=C(CN1CC(=O)Nc2ccccc21)Nc1ccc(F)c(F)c1	-4	43*	2	0	-2	-8
Cc1ccc(S(=O)(=O)N(C)C[C@H]2OCCCC[C@H](C)Oc3ccc(NC(=O)Nc4ccc(C(F)(F)F)cc4)cc3C(=O)N([C@@H](C)CO)C[C@H]2C)cc1	4	0	1	0	0	-6
Cc1cccc(-c2noc(CN(C)C(=O)c3ccco3)n2)c1	52*	42	.	.	-9	-3
CNC[C@@H]1Oc2c(NC(=O)Nc3ccc4c(c3)OCO4)cccc2C(=O)N([C@H](C)CO)C[C@@H]1C	.	.	.	-1	.	6
C[C@H]1CN([C@@H](C)CO)C(=O)c2cccc(NC(=O)c3ccc(-c4nccs4)cc3)c2O[C@H]1CN(C)C(=O)Nc1ccc(F)cc1	5	0	6	-1	.	13
Cc1cc(CNC(=O)Cc2c(F)cccc2Cl)nn1C	23*	0	-4	.	-1	.
O=C(O)C(Cc1c[nH]c2ccccc12)NS(=O)(=O)c1ccc(Cl)cc1 (stereo not given)	-6	43*	-10	0	4	-13
COCC(=O)NC[C@@H]1[C@@H](c2ccc(-c3ccccc3)cc2)[C@@H](CO)N1C(C)=O	1	0	-13	0	-12	.
SMILES	SIRT5 block	FGF22 binding	ARNT-TACC3 inh	XiGFP reactiv	DENV2 CPE	FN deposit inh
C[C@@H]1CCCCO[C@@H](CN(C)C(=O)Nc2cccc3ccccc23)[C@@H](C)CN([C@@H](C)CO)C(=O)c2cc(NC(=O)Cc3ccccc3)ccc2O1	8	.	.	-1	-2	.
CC(C)(C)C(=O)CSc1ncnc2c1cnn2Cc1ccccc1	15*	0	-2	0	-2	-8
C[C@@H]1CN([C@@H](C)CO)S(=O)(=O)c2ccc(C#CCN(C)C)cc2O[C@@H]1CN(C)C(=O)C1CCC1	4	0	-8	0	17	.
C[C@@H]1CN([C@@H](C)CO)C(=O)c2cccc(NC(=O)c3ccncc3)c2O[C@@H]1CN(C)S(=O)(=O)c1ccc(Cl)cc1	0	0	4	0	?	.
O=C(Nc1cccc(Cl)c1)N1C[C@H]2[C@@H](c3ccccc31)[C@H](CO)N2Cc1ccccc1Cl	2	84*	0	0	4	.
Cc1ccc(S(=O)(=O)NC(=O)C2(C)CCN2C(=O)c2ccc(C(F)(F)F)nc2C)cc1 (stereo not given)	-2	0	.	0	51*	2
Cn1c(N)c(C(=O)COC(=O)C2CCCC2)c(=O)n(C)c1=O	-2	43*	8	0	-7	8
O=C(C[C@@H]1CC[C@H]2[C@@H](COC[C@@H](O)CN2S(=O)(=O)c2ccc(F)cc2)O1)N[C@@H]1CCN(Cc2ccccc2)C1	-4	0	6	0	1	-2
CCc1nnc(NS(=O)(=O)c2ccc(NC(=O)C(c3ccccc3)c3ccccc3)cc2)s1	1	1.5*	-14	0	-2	-2
CN(C)CC(C)(C)CNC(=O)CC1C(=O)NCCN1Cc1ccc(-c2ccccc2)cc1 (stereo not given)	-4	0	-2	0	-1	-9
COc1cccc(OC)c1C(=O)N1CCN(Cc2c[nH]c3ccccc23)CC1	1	0	.	0	55*	-2
COc1ccc(NC(=O)N2CC(=O)N3[C@@H](CO)[C@H](c4ccc(C#CCC5CCCC5)cc4)[C@@H]3C2)cc1	11	.	.	0	23*	.
COc1ccc2nc(NC(=O)CSc3nnnn3C)sc2c1	1	43*	.	0	4	-7
CCOC(=O)[C@@H]1[C@H]2COc3ccc(Br)cc3[C@H]2N2C(=O)N(c3ccc(C)cc3)C(=O)[C@]12C	-2	0	11	0	4	11

Screens (PubChem)
